Assay results reported in ChEMBL document CHEMBL1157208, “Synthesis and CNS depressant activity of some novel 3-[5-substituted 1,3,4-thiadiazole-2-yl]-2-styryl quinazoline-4(3H)-ones” (Eur J Med Chem, 2008).
Calls of active or inactive are those of the source. The rule behind the calls is not given here.

What was measured:
Mus musculus [1] = experiment: Sedative-hypnotic effect in mouse assessed as decrease locomotor activity score at 100 mg/kg, ip after 0.5 hrs by actophotometer; assay type: functional; details: route intraperitoneal
Procedure, shortened: (§1)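 Locomotor activity in mice was read as a digital photocell score on an actophotometer. Baseline was taken 24 h before treatment, then at 30 min and 1 h after 100 mg/kg i.p. Controls received PEG 400. Percent decrease was calculated from the 1 h values. Results are mean ± SEM of six mice, compared with Student's t test.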

Mus musculus [2] = experiment: Sedative-hypnotic effect in mouse assessed as decrease locomotor activity score at 100 mg/kg, ip after 1 hr by actophotometer; assay type: functional; details: route intraperitoneal; procedure, shortened: as §1
Mus musculus [3] = experiment: Sedative-hypnotic effect in mouse assessed as inhibition of locomotor activity at 100 mg/kg, ip by actophotometer; assay type: functional; details: route intraperitoneal; procedure, shortened: as §1
Mus musculus [4] = experiment: Anticonvulsant activity in mouse assessed as inhibition of maximal electroshock-induced seizures at 300 mg/kg, ip after 0.5 hrs; assay type: functional, organism-based; parameters: dose 300 mg/kg
Procedure, shortened: (§2)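 Male albino mice (CF-1 or Swiss, 18–25 g) received compound suspended in polyethylene glycol 400, i.p., 0.01 ml/g, at 30, 100 and 300 mg/kg. Maximal electroshock and subcutaneous pentylenetetrazole seizure tests were run at 0.5 and 4 h by a previously reported procedure.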

Mus musculus [5] = experiment: Anticonvulsant activity in mouse assessed as inhibition of maximal electroshock-induced seizures at 300 mg/kg, ip after 4 hrs; assay type: functional, organism-based; parameters: dose 300 mg/kg; procedure, shortened: as §2
Mus musculus [6] = experiment: Anticonvulsant activity in mouse assessed as inhibition of pentylenetetrazole-induced seizure at 300 mg/kg, ip after 0.5 hrs; assay type: functional, organism-based; parameters: dose 300 mg/kg; procedure, shortened: as §2
Mus musculus [7] = experiment: Anticonvulsant activity in mouse assessed as inhibition of pentylenetetrazole-induced seizure at 300 mg/kg, ip after 4 hrs; assay type: functional, organism-based; parameters: dose 300 mg/kg; procedure, shortened: as §2
Mus musculus [8] = experiment: Neurotoxicity in mouse at 300 mg/kg, ip after 0.5 hrs by rotarod test; assay type: toxicity, organism-based; parameters: dose 300 mg/kg, route intraperitoneal; details: in vivo
Procedure, shortened: (§3)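 Mice dosed i.p. at 30, 100 and 300 mg/kg in PEG 400 were examined 0.5 and 4 h later on a rotorod. Animals were pre-trained on a 3.2 cm rod turning at 6 rpm. Neurotoxicity meant failing to keep equilibrium for at least 1 min in each of three trials. The value is the minimum dose affecting half or more of the animals.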

Mus musculus [9] = experiment: Neurotoxicity in mouse at 300 mg/kg, ip after 4 hrs by rotarod test; assay type: toxicity, organism-based; parameters: dose 300 mg/kg, route intraperitoneal; details: in vivo; procedure, shortened: as §3
Mus musculus [10] = experiment: Anticonvulsant activity in ip dosed mouse assessed as inhibition of maximal electroshock-induced seizures after 0.5 hrs; assay type: functional; procedure, shortened: as §2
Mus musculus [11] = experiment: Anticonvulsant activity in ip dosed mouse assessed as inhibition of maximal electroshock-induced seizures after 4 hrs; assay type: functional; procedure, shortened: as §2
Mus musculus [12] = experiment: Anticonvulsant activity in ip dosed mouse assessed as inhibition of pentylenetetrazole-induced seizure after 0.5 hrs; assay type: functional; procedure, shortened: as §2
Mus musculus [13] = experiment: Anticonvulsant activity in ip dosed mouse assessed as inhibition of pentylenetetrazole-induced seizure after 4 hrs; assay type: functional; procedure, shortened: as §2
Mus musculus [14] = experiment: Neurotoxicity in ip dosed mouse after 0.5 hrs by rotarod test; assay type: toxicity, organism-based; details: in vivo; procedure, shortened: as §3
Mus musculus [15] = experiment: Neurotoxicity in mouse assessed as loss of righting reflux at 100 mg/kg, ip after 0.5 hrs; assay type: toxicity, organism-based; parameters: dose 100 mg/kg, route intraperitoneal; details: in vivo

Row | Compound | Activity (Mus musculus [1]) | Activity (Mus musculus [2]) | inhibition in vivo at 100 mg/kg (Mus musculus [3]) [%] | Activity (Mus musculus [4]) | Activity (Mus musculus [5]) | Activity (Mus musculus [6]) | Activity (Mus musculus [7]) | Activity (Mus musculus [8]) | Activity (Mus musculus [9]) | Activity (Mus musculus [10]) [mg/kg] | Activity (Mus musculus [11]) [mg/kg] | Activity (Mus musculus [12]) [mg/kg] | Activity (Mus musculus [13]) [mg/kg] | Activity (Mus musculus [14]) [mg/kg] | Activity (Mus musculus [15])
1 | COc1ccc(-c2nnc(-n3c(/C=C/c4ccc(C)cc4)nc4ccccc4c3=O)s2)cc1 | 272.19 | 137.19 | 65 | inactive | inactive | inactive | inactive | Not Active | Not Active | – | – | – | – | – | –
2 | COc1ccc(/C=C/c2nc3ccccc3c(=O)n2-c2nnc(/C=C/c3ccccc3)s2)cc1 | 362.37 | 228.32 | 51 | inactive | inactive | inactive | inactive | Not Active | Not Active | – | – | – | – | – | –
3 | O=c1c2ccccc2nc(/C=C/c2ccccc2)n1-c1nnc(-c2ccc(Cl)cc2)s1 | 250.62 | 132.04 | 68 | – | – | – | – | Not Active | Not Active | 100 | 100 | 300 | 300 | – | –
4 | COc1ccc(/C=C/c2nc3ccccc3c(=O)n2-c2nnc(-c3ccc(OC)cc3)s2)cc1 | 308.13 | 180.3 | 59 | inactive | inactive | inactive | inactive | – | Not Active | – | – | – | – | 300 | –
5 | COc1ccc(-c2nnc(-n3c(/C=C/c4ccccc4)nc4ccccc4c3=O)s2)cc1 | 381.82 | 266.36 | 36 | inactive | inactive | inactive | inactive | Not Active | Not Active | – | – | – | – | – | –
6 | O=c1c2ccccc2nc(/C=C/c2ccccc2)n1-c1nnc(/C=C/c2ccccc2)s1 | 372.87 | 489.92 | – | inactive | inactive | inactive | inactive | – | Not Active | – | – | – | – | 300 | –
7 | CCCC(CCC)C(=O)[O-].[Na+] [VALPROATE SODIUM] | – | – | – | inactive | inactive | – | inactive | Not Active | Not Active | – | – | 300 | – | – | –
8 | COc1ccc(/C=C/c2nc3ccccc3c(=O)n2-c2nnc(-c3cccc(Cl)c3)s2)cc1 | 292.39 | 110.45 | 66 | inactive | – | inactive | inactive | Not Active | Not Active | – | 300 | – | – | – | –
9 | Cc1ccc(/C=C/c2nc3ccccc3c(=O)n2-c2nnc(-c3ccc(Cl)cc3)s2)cc1 | 373.56 | 153.08 | 64 | inactive | – | inactive | inactive | Not Active | Not Active | – | 300 | – | – | – | –
10 | COc1ccc(/C=C/c2nc3ccccc3c(=O)n2-c2nnc(-c3ccccc3)s2)cc1 | 419.24 | 210.24 | 55 | inactive | inactive | inactive | inactive | – | Not Active | – | – | – | – | – | Toxic
11 | Cc1ccc(/C=C/c2nc3ccccc3c(=O)n2-c2nnc(-c3ccc(C)cc3)s2)cc1 | 291.39 | 92.2 | 71 | inactive | inactive | inactive | inactive | Not Active | Not Active | – | – | – | – | – | –
12 | Cc1ccc(/C=C/c2nc3ccccc3c(=O)n2-c2nnc(-c3cccc(Cl)c3)s2)cc1 | 298.67 | 128.94 | 65 | inactive | inactive | – | – | Not Active | Not Active | – | – | 300 | 300 | – | –
13 | Cc1ccc(/C=C/c2nc3ccccc3c(=O)n2-c2nnc(-c3ccccc3)s2)cc1 | 353.52 | 185.15 | 55 | inactive | inactive | inactive | inactive | Not Active | Not Active | – | – | – | – | – | –
14 | Cc1ccc(-c2nnc(-n3c(/C=C/c4ccccc4)nc4ccccc4c3=O)s2)cc1 | 531 | 467 | – | inactive | inactive | inactive | inactive | Not Active | Not Active | – | – | – | – | – | –
15 | COc1ccc(/C=C/c2nc3ccccc3c(=O)n2-c2nnc(-c3ccc(C)cc3)s2)cc1 | 315.46 | 142.19 | 64 | inactive | inactive | – | inactive | Not Active | Not Active | – | – | 300 | – | – | –
16 | COc1ccc(/C=C/c2nc3ccccc3c(=O)n2-c2nnc(-c3ccc(Cl)cc3)s2)cc1 | 306.98 | 155.31 | 62 | inactive | – | – | – | Not Active | Not Active | – | 300 | – | 300 | – | –
17 | Cc1ccc(/C=C/c2nc3ccccc3c(=O)n2-c2nnc(/C=C/c3ccccc3)s2)cc1 | 310.32 | 123.32 | 67 | inactive | inactive | inactive | inactive | Not Active | Not Active | – | – | – | – | – | –
18 | CCC1(C)CC(=O)NC1=O (stereo not drawn) [ETHOSUXIMIDE] | – | – | – | inactive | inactive | – | inactive | Not Active | Not Active | – | – | 300 | – | – | –
